From ChEMBL document CHEMBL1143105, “Potent and selective small molecule NS3 serine protease inhibitors of Hepatitis C virus with dichlorocyclopropylproline as P2 residue” (Bioorg Med Chem, 2008)
One block for each compound: values may come before it. *1 amine or outer side, *2 acyl side, *3 side chain or, on linkers, in order; H or OH if unused. Where a SMILES comes first, the peptide text is derived from it. [ ]: non-standard residue; d: D form. The star is where a group is joined. Pro(3R,4S-CMe2) = CC1(C)[C@@H]2[C@@H](C(=O)O)NC[C@@H]21; Pro(3S,4R-CCl2) = O=C(O)[C@H]1NC[C@H]2[C@@H]1C2(Cl)Cl; X2 = O=C(C(=O)[*:2])C(CC1CCC1)N[*:1]; X1 = O=C(C(=O)[*:2])C(CC1CC1)N[*:1]; X3 = CCCC(N[*:1])C(=O)C(=O)[*:2]; Chg = N[C@H](C(=O)O)C1CCCCC1; Phg = N[C@H](C(=O)O)c1ccccc1; Tle = CC(C)(C)[C@H](N)C(=O)O; Boc = CC(C)(C)OC(=O)*

Experiments:
[1] = Inhibition of hepatitis C virus NS3 serine protease; design: species or system Hepacivirus hominis
[2] = Oral bioavailability in rat; assay type: ADME, organism-based; conditions: in vivo
[3] = Half life in dog; assay type: ADME, organism-based, Canis lupus familiaris; conditions: in vivo
[4] = Half life in rat; assay type: ADME, organism-based; conditions: in vivo
Hepatitis C virus = experiment: Antiviral activity in hepatitis C virus by cell based replicon assay; assay type: functional, organism-based, Hepacivirus hominis
[5] = Oral bioavailability in dog; assay type: ADME, organism-based, Canis lupus familiaris; conditions: in vivo
[6] = AUC in rat at 10 mg/kg, iv; assay type: ADME, organism-based; design: dose 10 mg/kg, route intravenous; conditions: plasma
[7] = AUC in rat at 10 mg/kg, po; assay type: ADME, organism-based; design: dose 10 mg/kg, route oral; conditions: plasma
[8] = Half life in monkey; assay type: ADME, organism-based, Macaca mulatta; conditions: rhesus monkey, in vivo
[9] = AUC in monkey at 3 mg/kg, po; assay type: ADME, organism-based, Macaca mulatta; design: dose 3 mg/kg, route oral; conditions: rhesus monkey, plasma
[10] = AUC in monkey at 2.2 mg/kg, iv; assay type: ADME, organism-based, Macaca mulatta; design: dose 2.2 mg/kg, route intravenous; conditions: rhesus monkey, plasma
[11] = AUC in dog at 2.2 mg/kg, iv; assay type: ADME, organism-based, Canis lupus familiaris; design: dose 2.2 mg/kg, route intravenous; conditions: plasma
How it was run: (§1)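 AUC is given in µM h. Compounds were tested as mixtures of two diastereomers at the P1 α-centre, with the isomer ratio varying slightly by compound.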

[12] = Oral bioavailability in monkey; assay type: ADME, organism-based, Macaca mulatta; conditions: rhesus monkey, in vivo
[13] = AUC in dog at 3 mg/kg, po; assay type: ADME, organism-based, Canis lupus familiaris; design: dose 3 mg/kg, route oral; conditions: plasma; how it was run: as §1
[14] = AUC in monkey at 0.6 mg/kg, iv; assay type: ADME, organism-based, Macaca mulatta; design: dose 0.6 mg/kg, route intravenous; conditions: rhesus monkey, plasma; how it was run: as §1
[15] = AUC in dog at 1.5 mg/kg, po; assay type: ADME, organism-based, Canis lupus familiaris; design: dose 1.5 mg/kg, route oral; conditions: plasma; how it was run: as §1
[16] = AUC in monkey at 1.5 mg/kg, po; assay type: ADME, organism-based, Macaca mulatta; design: dose 1.5 mg/kg, route oral; conditions: rhesus monkey, plasma; how it was run: as §1
[17] = AUC in dog at 0.6 mg/kg, iv; assay type: ADME, organism-based, Canis lupus familiaris; design: dose 0.6 mg/kg, route intravenous; conditions: plasma; how it was run: as §1
[18] = AUC in rat at 7.5 mg/kg, po; assay type: ADME, organism-based; design: dose 7.5 mg/kg, route oral; conditions: plasma; how it was run: as §1
[19] = AUC in rat at 6 mg/kg, iv; assay type: ADME, organism-based; design: dose 6 mg/kg, route intravenous; conditions: plasma; how it was run: as §1

SMILES: C=CCNC(=O)C(=O)C(CCC)NC(=O)[C@@H]1[C@@H]2[C@H](CN1C(=O)[C@@H](NC(=O)NC(C)(C)C)C1CCCCC1)C2(Cl)Cl (stereo partly specified)
- Ki [1]: 100 nM

- bioavailability [2]: 26%
- half-life [3]: 16 h
- half-life [4]: 4.4 h
- EC50 (Hepatitis C virus): 500 nM
- bioavailability [5]: 2%
- AUC [6]: 10.7 µM·h
- AUC [7]: 2.7 µM·h
- half-life [8]: 9.6 h
- AUC [9]: 0.13 µM·h
- AUC [10]: 1.2 µM·h
- AUC [11]: 2.6 µM·h
- bioavailability [12]: 8%
- AUC [13]: 0.07 µM·h
SMILES: CC(C)(C)OC(=O)N[C@H](C(=O)N1C[C@H]2[C@@H]([C@H]1C(=O)NC(CC1CC1)C(=O)C(N)=O)C2(Cl)Cl)C1CCCCC1 (stereo partly specified)
- Ki [1]: 11 nM

- EC50 (Hepatitis C virus): 40 nM
SMILES: C[C@@H](NC(=O)N[C@H](C(=O)N1C[C@H]2[C@@H]([C@H]1C(=O)NC(CC1CCC1)C(=O)C(N)=O)C2(Cl)Cl)C1CCCCC1)C(C)(C)C (stereo partly specified)
- Ki [1]: 10 nM

SMILES: CC(C)(OC(=O)N[C@H](C(=O)N1C[C@H]2[C@@H]([C@H]1C(=O)NC(CC1CCC1)C(=O)C(N)=O)C2(Cl)Cl)C1CCCCC1)C(F)(F)F (stereo partly specified)
- Ki [1]: 65 nM

SMILES: CC(C)(C)NC(=O)N[C@H](C(=O)N1C[C@H]2[C@@H]([C@H]1C(=O)NC(CC1CCC1)C(=O)C(N)=O)C2(Cl)Cl)C1Cc2ccccc2C1 (stereo partly specified)
- Ki [1]: 30 nM

SMILES: C=CCNC(=O)C(=O)C(CCC)NC(=O)[C@@H]1[C@@H]2[C@H](CN1C(=O)[C@@H](NC(=O)OC(C)(C)C)C1CCCCC1)C2(Cl)Cl (stereo partly specified)
- Ki [1]: 90 nM

- bioavailability [2]: 12%
- half-life [3]: 6.3 h
- half-life [4]: 5.6 h
- EC50 (Hepatitis C virus): 100 nM
- bioavailability [5]: 10%
- AUC [6]: 2.6 µM·h
- AUC [7]: 0.3 µM·h
- half-life [8]: 1.1 h
- AUC [9]: 0.77 µM·h
- AUC [10]: 1.2 µM·h
- AUC [11]: 4.5 µM·h
- bioavailability [12]: 50%
- AUC [13]: 0.61 µM·h
SMILES: CC(C)(C)OC(=O)N[C@H](C(=O)N1C[C@H]2[C@@H]([C@H]1C(=O)NC(CC1CCC1)C(=O)C(N)=O)C2(Cl)Cl)C(C)(C)C (stereo partly specified)
- Ki [1]: 9 nM

SMILES: NC(=O)C(=O)C(CC1CCC1)NC(=O)[C@@H]1[C@@H]2[C@H](CN1C(=O)[C@@H](NC(=O)NC1CCCCC1)C1CCCCC1)C2(Cl)Cl (stereo partly specified)
- Ki [1]: 15 nM

SMILES: CCCC(NC(=O)[C@@H]1[C@@H]2[C@H](CN1C(=O)[C@@H](NC(=O)NC(C)(C)C)C1CCCCC1)C2(Cl)Cl)C(=O)C(N)=O (stereo partly specified)
- Ki [1]: 20 nM

SMILES: CC(C)(C)OC(=O)N[C@H](C(=O)N1C[C@H]2[C@@H]([C@H]1C(=O)NC(CC1CCC1)C(=O)C(N)=O)C2(Cl)Cl)C1Cc2ccccc2C1 (stereo partly specified)
- Ki [1]: 60 nM

- EC50 (Hepatitis C virus): 200 nM
- AUC [7]: 0.75 µM·h
SMILES: NC(=O)C(=O)C(CC1CCC1)NC(=O)[C@@H]1[C@@H]2[C@H](CN1C(=O)[C@@H](NC(=O)OC1CC3CCC1C3)C1CCCCC1)C2(Cl)Cl (stereo partly specified)
- Ki [1]: 60 nM

- EC50 (Hepatitis C virus): 300 nM
- AUC [7]: 0.32 µM·h
SMILES: CC(C)(C)NC(=O)N[C@H](C(=O)N1C[C@H]2[C@@H]([C@H]1C(=O)NC(CC1CCC1)C(=O)C(N)=O)C2(Cl)Cl)C1CCCCC1 (stereo partly specified)
- Ki [1]: 6 nM

SMILES: CCCC(NC(=O)[C@@H]1[C@@H]2[C@H](CN1C(=O)[C@@H](NC(=O)OC(C)(C)C)C1CCCCC1)C2(Cl)Cl)C(=O)C(N)=O (stereo partly specified)
- Ki [1]: 36 nM

- half-life [3]: 4.7 h
- EC50 (Hepatitis C virus): 300 nM
- AUC [14]: 0.6 µM·h
- AUC [15]: 0.1 µM·h
- bioavailability [5]: 2%
- AUC [16]: 0.06 µM·h
- AUC [7]: 2.4 µM·h
- half-life [8]: 1.9 h
- bioavailability [12]: 4%
- AUC [17]: 2 µM·h
SMILES: CC(C)(C)OC(=O)N[C@H](C(=O)N1C[C@H]2[C@@H]([C@H]1C(=O)NC(CC1CCC1)C(=O)C(N)=O)C2(Cl)Cl)C1CCCCC1 (stereo partly specified)
- Ki [1]: 17 nM

SMILES: C=CCCC(NC(=O)[C@@H]1[C@@H]2[C@H](CN1C(=O)[C@@H](NC(=O)NC(C)(C)C)C1CCCCC1)C2(Cl)Cl)C(=O)C(=O)NCC=C (stereo partly specified)
- Ki [1]: 44 nM

- bioavailability [2]: 5%
- half-life [4]: 2.7 h
- EC50 (Hepatitis C virus): 200 nM
- AUC [18]: 0.12 µM·h
- AUC [19]: 1.9 µM·h
SMILES: CC(C)(C)NC(=O)N[C@H](C(=O)N1C[C@H]2[C@@H]([C@H]1C(=O)NC(CC1CCC1)C(=O)C(N)=O)C2(Cl)Cl)C(C)(C)C (stereo partly specified)
- Ki [1]: 7 nM

SMILES: CN(C)C(=O)[C@@H](NC(=O)CNC(=O)C(=O)C(CC1CC1)NC(=O)[C@@H]1[C@@H]2[C@H](CN1C(=O)[C@@H](NC(=O)OC(C)(C)C)C1CCCCC1)C2(Cl)Cl)c1ccccc1 (stereo partly drawn) (Boc-[Chg][Pro(3S,4R-CCl2)][X1]G[Phg]-NMe2)
- Ki [1]: 7 nM

SMILES: CN(C)C(=O)[C@@H](NC(=O)CNC(=O)C(=O)C(CC1CCC1)NC(=O)[C@@H]1[C@@H]2[C@H](CN1C(=O)[C@@H](NC(=O)OC(C)(C)C)C1CCCCC1)C2(Cl)Cl)c1ccccc1 (stereo partly drawn) (Boc-[Chg][Pro(3S,4R-CCl2)][X2]G[Phg]-NMe2)
- Ki [1]: 9 nM

SMILES: CCCC(NC(=O)[C@@H]1[C@@H]2[C@H](CN1C(=O)[C@@H](NC(=O)OC(C)(C)C)C1CCCCC1)C2(Cl)Cl)C(=O)C(=O)NCC(=O)N[C@H](C(=O)N(C)C)c1ccccc1 (stereo partly drawn) (Boc-[Chg][Pro(3S,4R-CCl2)][X3]G[Phg]-NMe2)
- Ki [1]: 15 nM

- bioavailability [2]: 4%
- EC50 (Hepatitis C virus): 40 nM
- bioavailability [12]: 1%
SMILES: CN(C)C(=O)[C@@H](NC(=O)CNC(=O)C(=O)C(CC1CC1)NC(=O)[C@@H]1[C@@H]2[C@H](CN1C(=O)[C@@H](NC(=O)OC(C)(C)C)C(C)(C)C)C2(C)C)c1ccccc1 (stereo partly drawn) (Boc-[Tle][Pro(3R,4S-CMe2)][X1]G[Phg]-NMe2)
- Ki [1]: 3.8 nM

- EC50 (Hepatitis C virus): 200 nM
SMILES: CC(C)(C)NC(=O)N[C@H](C(=O)N1C[C@H]2[C@@H]([C@H]1C(=O)NC(CC1CCC1)C(=O)C(N)=O)C2(C)C)C(C)(C)C (stereo partly specified) [BOCEPREVIR]
- Ki [1]: 14 nM
